Assay results from the array DNA melting data of Ke et al. (doi:10.1101/2024.01.08.574731).

Experiments:
[1] = folding enthalpy; higher = less favourable; fluorescence melt of hairpins on a sequencing array, two-state fit; settings: sodium 0.088 M
How it was run: (§1)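 To match UV melts, fitted temperatures were raised by 9.35 °C. These fits were bootstrapped two-state models that gave melting temperature and folding enthalpy, combined by inverse variance over four replicates. The input was normalised Cy3 fluorescence of library hairpins with annealed Cy3 and quencher oligos on a sequenced MiSeq flow cell, imaged in 50 mM Na-HEPES pH 8.0, 25 mM NaCl in 2.5 °C steps up to 60 °C.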

[2] = melting temperature; fluorescence melt of hairpins on a sequencing array, two-state fit, raised by 9.35 °C to match UV melts; settings: sodium 0.088 M
How it was run: as §1

Sequence | folding enthalpy [1] | Tm [2]
GATATTCCGAAAGGAATC (((..(((....)))))) | -11.4 kcal/mol | 32.7 °C
GATATTGGAAACAATGTC ((.((((....)))).)) | -30.9 kcal/mol | 36.3 °C
GATCAAAACCTTGATC ((((((....)))))) | -32.5 kcal/mol | 44.4 °C
GATCAAAACGTTGATC ((((((....)))))) | -28.1 kcal/mol | 39.8 °C
GATCAAAACTTGATC ((((((...)))))) | -27.6 kcal/mol | 41.7 °C
GATCAAAATGTTGATC ((((((....)))))) | -28.1 kcal/mol | 38.4 °C
GATCAAAATTTGATC ((((((...)))))) | -26.4 kcal/mol | 39.3 °C
GATCAAACACTTGATC ((((((....)))))) | -28.7 kcal/mol | 37.9 °C
GATCAAACATTTGATC ((((((....)))))) | -30.2 kcal/mol | 42.4 °C
GATCAAACCTTTGATC ((((((....)))))) | -30.1 kcal/mol | 46 °C
GATCAAAGTCTTGATC ((((((....)))))) | -31.1 kcal/mol | 41.7 °C
GATCAAAGTTTTGATC ((((((....)))))) | -29.2 kcal/mol | 46.1 °C
GATCAAATCTTGATC ((((((...)))))) | -27.8 kcal/mol | 42 °C
GATCAAATGCTTGATC ((((((....)))))) | -29.6 kcal/mol | 41.5 °C
GATCAACAACTTGATC ((((((....)))))) | -35.1 kcal/mol | 38.4 °C
GATCAACAATTTGATC ((((((....)))))) | -26.8 kcal/mol | 38 °C
GATCAACCAATTGATC ((((((....)))))) | -32.7 kcal/mol | 39 °C
GATCAACCATTGATC ((((((...)))))) | -29 kcal/mol | 38.8 °C
GATCAACCTCTTGATC ((((((....)))))) | -30.3 kcal/mol | 43.5 °C
GATCAACGAATTGATC ((((((....)))))) | -25.8 kcal/mol | 38.5 °C
GATCAACGGCTTGATC ((((((....)))))) | -28.7 kcal/mol | 42.4 °C
GATCAACTCCTTGATC ((((((....)))))) | -36.6 kcal/mol | 44.2 °C
GATCAACTCGTTGATC ((((((....)))))) | -42.6 kcal/mol | 57.5 °C
GATCAACTGTTTGATC ((((((....)))))) | -32.3 kcal/mol | 43.2 °C

Sequence | folding enthalpy [1] | Tm [2]
GATCAACTTGTTGATC ((((((....)))))) | -51.7 kcal/mol | 60.5 °C
GATCAAGAATTGATC ((((((...)))))) | -34.6 kcal/mol | 51.9 °C
GATCAAGACATTGATC ((((((....)))))) | -38.8 kcal/mol | 50.1 °C
GATCAAGCCCTTGATC ((((((....)))))) | -49.1 kcal/mol | 49.4 °C
GATCAAGCGGTTGATC ((((((....)))))) | -38.1 kcal/mol | 46.5 °C
GATCAAGCTTTTGATC ((((((....)))))) | -34.8 kcal/mol | 44.5 °C
GATCAAGGACTTGATC ((((((....)))))) | -40 kcal/mol | 50.7 °C
GATCAAGGATTGATC ((((((...)))))) | -38.8 kcal/mol | 49.8 °C
GATCAAGGGCTTGATC ((((((....)))))) | -34.6 kcal/mol | 46.7 °C
GATCAAGGGTTGATC ((((((...)))))) | -24 kcal/mol | 40.3 °C
GATCAAGTAATTGATC ((((((....)))))) | -32.1 kcal/mol | 50 °C
GATCAAGTATTGATC ((((((...)))))) | -43.4 kcal/mol | 51.8 °C
GATCAAGTGGTTGATC ((((((....)))))) | -27.6 kcal/mol | 41.9 °C
GATCAAGTTTTTGATC ((((((....)))))) | -36 kcal/mol | 45.5 °C
GATCAATCAGTTGATC ((((((....)))))) | -29.6 kcal/mol | 44.4 °C
GATCAATCATTTGATC ((((((....)))))) | -37.3 kcal/mol | 45.5 °C
GATCAATCCTTGATC ((((((...)))))) | -28.7 kcal/mol | 44 °C
GATCAATCGTTTGATC ((((((....)))))) | -33.8 kcal/mol | 45.7 °C
GATCAATCTATTGATC ((((((....)))))) | -43.2 kcal/mol | 49.8 °C
GATCAATCTGTTGATC ((((((....)))))) | -35.1 kcal/mol | 45.6 °C
GATCAATGACTTGATC ((((((....)))))) | -29.1 kcal/mol | 39.7 °C
GATCAATGCCTTGATC ((((((....)))))) | -26.2 kcal/mol | 45.3 °C
GATCAATGGGTTGATC ((((((....)))))) | -35.5 kcal/mol | 48.3 °C
GATCAATTCCTTGATC ((((((....)))))) | -35.3 kcal/mol | 45.4 °C

Sequence | folding enthalpy [1] | Tm [2]
GATCAATTTGTTGATC ((((((....)))))) | -35.6 kcal/mol | 47.3 °C
GATCACAACCGTGATC ((((((....)))))) | -39.2 kcal/mol | 57.2 °C
GATCACAATGTGATC ((((((...)))))) | -36.8 kcal/mol | 55.6 °C
GATCACAATTGTGATC ((((((....)))))) | -41.6 kcal/mol | 56.1 °C
GATCACACTAGTGATC ((((((....)))))) | -43.4 kcal/mol | 58.8 °C
GATCACAGACGTGATC ((((((....)))))) | -37 kcal/mol | 57 °C
GATCACAGATGTGATC ((((((....)))))) | -37.8 kcal/mol | 56.8 °C
GATCACAGCGTGATC ((((((...)))))) | -42 kcal/mol | 61.9 °C
GATCACAGGCGTGATC ((((((....)))))) | -36 kcal/mol | 57.3 °C
GATCACAGGTGTGATC ((((((....)))))) | -36.4 kcal/mol | 59.9 °C
GATCACAGTGGTGATC ((((((....)))))) | -50 kcal/mol | 56.5 °C
GATCACATATGTGATC ((((((....)))))) | -41.9 kcal/mol | 58.9 °C
GATCACATCAGTGATC ((((((....)))))) | -42.1 kcal/mol | 58.4 °C
GATCACATCCGTGATC ((((((....)))))) | -46 kcal/mol | 56.6 °C
GATCACATTGTGATC ((((((...)))))) | -33.7 kcal/mol | 57.9 °C
GATCACCAACGTGATC ((((((....)))))) | -41.6 kcal/mol | 53.8 °C
GATCACCAAGGTGATC ((((((....)))))) | -43.3 kcal/mol | 60 °C
GATCACCACAGTGATC ((((((....)))))) | -40.4 kcal/mol | 57.4 °C
GATCACCATCGTGATC ((((((....)))))) | -31.8 kcal/mol | 54.5 °C
GATCACCATTGTGATC ((((((....)))))) | -39.2 kcal/mol | 56.3 °C
GATCACCCAGGTGATC ((((((....)))))) | -35.7 kcal/mol | 61.6 °C
GATCACCCTGTGATC ((((((...)))))) | -42.3 kcal/mol | 59.3 °C
GATCACCGAAAGGTATC (((.(((....)))))) | -15.8 kcal/mol | 34.1 °C
GATCACCGAAAGGTCATC (((.(((....))).))) | -16.8 kcal/mol | 32.5 °C
